The source made the active and inactive calls. The rule behind the calls is not given here.

Usually MIC50 stands for an inhibitory concentration at the 50% level, which refers to growth in some studies and to a panel of isolates in others.

Data set [1] concerns Candida albicans. Put plainly: Antifungal activity against Candida albicans ATCC SC5314 assessed as appearance of disordered ridge arrangement in cytoplasm at 4 ug/ml incubated for 72 hrs by TEM analysis. The format is functional, organism-based. The settings on record: dose 4.0 µg/ml. Put shortly: (§1)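 C. albicans SC5314 suspension prepared per NCCLS protocol, exposed to compound at 4 μg/mL and incubated at 35 °C. Sampled at 72 h and 144 h, with a 0 h reference. Samples fixed at 4 °C in 3% glutaraldehyde, washed in PBS, stained with uranium/osmium for 30 min, and imaged by transmission electron microscopy.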

For data set [2], the system named is Candida albicans SC5314. Put plainly: Inhibition of SE/CYP51 in Candida albicans ATCC SC5314 assessed as squalene level at 0.125 ug/ml incubated for 48 hrs by LC/MS analysis. Further details: scale not given: the % may be the effect or the level left. The settings on record: dose 0.125 µg/ml. Put shortly: (§2)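 C. albicans ATCC SC5314 cells exposed to drug at 0.125, 0.5 or 4 μg/mL for 48 h, alongside an untreated control. Sterols were extracted and analysed by LC-MS. Ergosterol, squalene, lanosterol, eburicol and unknown sterols are each given as % of total sterols, calculated from the peak area ratio of each component.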

Data set [3] is described as follows: Toxicity in mouse infected with Candida albicans SC5314 assessed as change in kidney morphology administered via abdomen for 7 days by H and E staining based histological analysis. To be noted: in vivo, ip, 168 h, time 7 day. Put shortly: (§3)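 Mice infected with C. albicans SC5314 by subcutaneous abdominal injection, then randomized into saline, and two compound-treated groups. Treatment given by abdominal injection for 7 days, with body weight monitored. Heart, liver, spleen, lung, kidney and infected abdominal tissue harvested for H&E histology.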

Data set [4] has as its system Candida albicans. The data set can be described thus: Antifungal activity against Candida albicans ATCC SC5314 assessed as cracked fungal cells at 4 ug/ml incubated for 144 hrs by TEM analysis. The format is functional, organism-based. The settings on record: dose 4.0 µg/ml. The procedure, abridged:
as §1

For data set [5], the system named is Candida albicans. The data set can be described thus: Antifungal activity against Candida albicans ATCC SC5314 assessed as irregular cell structure at 4 ug/ml incubated for 72 hrs by TEM analysis. The format is functional, organism-based. To be noted: dose 4.0 µg/ml. The procedure, abridged: as §1
The subject of data set [6] is Candida albicans SC5314. The data set can be described thus: Inhibition of SE/CYP51 in Candida albicans ATCC SC5314 assessed as lanosterol level at 0.125 ug/ml incubated for 48 hrs by LC/MS analysis. Also on record: scale not given: the % may be the effect or the level left. To be noted: dose 0.125 µg/ml. The procedure, abridged:
as §2

Data set [7] has as its system Candida albicans. The data set can be described thus: Antifungal activity against Candida albicans ATCC SC5314 assessed as edema cavitation at 4 ug/ml incubated for 72 hrs by TEM analysis. The format is functional, organism-based. The settings on record: dose 4.0 µg/ml. Put shortly:
as §1

The nature of data set [8]: Toxicity in mouse infected with Candida albicans SC5314 assessed as change in liver morphology administered via abdomen for 7 days by H and E staining based histological analysis. The settings on record: in vivo, ip, 168 h, time 7 day. Put shortly:
as §3

Data set [9] has as its system Candida albicans SC5314. The data set can be described thus: Inhibition of SE/CYP51 in Candida albicans ATCC SC5314 assessed as eburicol level at 4 ug/ml incubated for 48 hrs by LC/MS analysis (reference value: 1.4 %). Also on record: scale not given: the % may be the effect or the level left. The settings on record: dose 4.0 µg/ml. The procedure, abridged:
(§4)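 C. albicans SC5314 cells exposed to compound at 0.125, 0.5 or 4 μg/mL for 48 h, alongside untreated, fluconazole and naftifine controls. Sterols (ergosterol, squalene, lanosterol, eburicol, unknown) analysed by LC-MS. Each component expressed as percentage of total sterols from peak area ratios.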

The test system of data set [10] is Candida albicans. Put plainly: Antifungal activity against Candida albicans ATCC SC5314 assessed as disappearance of fungal cell boundaries at 4 ug/ml incubated for 72 hrs by TEM analysis. The format is functional, organism-based. The settings on record: dose 4.0 µg/ml. The procedure, abridged: as §1
For data set [11], the system named is Candida albicans. Put plainly: Antifungal activity against Candida albicans ATCC SC5314 assessed as exfoliation of rough ER particles at 4 ug/ml incubated for 72 hrs by TEM analysis. The format is functional, organism-based. The settings on record: dose 4.0 µg/ml. Put shortly: as §1
Data set [12] deals with Candida albicans. Put plainly: Antifungal activity against Candida albicans ATCC SC5314 assessed as reduction in survival rate of fungal cells (reference value: 97%). The format is functional.
Data set [13] relates to Candida albicans SC5314. Put plainly: Inhibition of SE/CYP51 in Candida albicans ATCC SC5314 assessed as eburicol level at […] ug/ml incubated for 48 hrs by LC/MS analysis (reference value: 1.4 %). Further details: scale not given: the % may be the effect or the level left. To be noted: dose 0.125 µg/ml.
In data set [14] the test system is Candida albicans. The data set can be described thus: Antifungal activity against Candida albicans ATCC 10231 assessed as inhibition of microbial growth by NCCLS protocol based method. The format is functional. The procedure, abridged:
(§5)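 Broth MIC50 determined following NCCLS guidelines in Sabouraud medium, with fungal suspension in 24-well format. Compound tested at 0.0625, 0.125, 0.5, 1, 2, 4, 8 and 16 μg/mL. Plates cultured statically at 35 °C. MIC50 is the lowest concentration giving 50% growth inhibition. Naftifine and fluconazole served as positive controls.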

For the next data set, the system named is Candida tropicalis. The data set can be described thus: Antifungal activity against Candida tropicalis ATCC 1369 assessed as inhibition of microbial growth by NCCLS protocol based method. The format is functional. The procedure, abridged: as §5
The test system of data set [15] is Candida albicans SC5314. The data set can be described thus: Inhibition of SE/CYP51 in Candida albicans ATCC SC5314 assessed as unknown sterol level at 4 ug/ml incubated for 48 hrs by LC/MS analysis (reference value: 3.5 %). Further details: scale not given: the % may be the effect or the level left. To be noted: dose 4.0 µg/ml. Put shortly:
as §4

For data set [16], the system named is Candida albicans. The data set can be described thus: Antifungal activity against Candida albicans ATCC SC5314 assessed as reduction in size of fungal cells (reference value: 8.29 micrometer). The format is functional.
Data set [17] deals with Candida albicans. Put plainly: Antifungal activity against Candida albicans ATCC SC5314 assessed as decrease in fungal cell density at 10 nM/mL by polarizing microscopy. The settings on record: dose 10.0 nmol/ml. The format is functional, organism-based. The procedure, abridged: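 C. albicans ATCC SC5314 observed by polarizing microscopy over treatment time. Untreated, fluconazole- and naftifine-treated control groups were included. Cell density, dividing cells and cell fracture were assessed, with cell counts taken per field.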

Data set [18] is described as follows: Toxicity in mouse infected with Candida albicans SC5314 assessed as change in body weight administered via abdomen for 7 days. To be noted: in vivo, ip, 168 h, time 7 day. The procedure, abridged:
as §3

The nature of data set [19]: Hepatotoxicity in mouse infected with Candida albicans SC5314 assessed as effect on alanine aminotransferase level in plasma administered via abdomen for 7 days (reference value: 105 +/- 8.3 IU/L). The format is toxicity. To be noted: ip, 168 h, time 7 day.
Data set [20] has as its system Candida albicans SC5314. Put plainly: Inhibition of SE/CYP51 in Candida albicans ATCC SC5314 assessed as lanosterol level at 4 ug/ml incubated for 48 hrs by LC/MS analysis. Also on record: scale not given: the % may be the effect or the level left. To be noted: dose 4.0 µg/ml. The procedure, abridged:
as §4

Take `CC(NC(=O)c1cccc2ccccc12)C(=O)NC(Cn1ccnc1)C(=O)c1ccccc1` (stereo unspecified): the result with Candida albicans [1], with Candida albicans [4], in the data set with Candida albicans [5], with Candida albicans [7], in the data set with Candida albicans [10] and in the data set with Candida albicans [11] was Active. For the same compound, in the data set with Candida albicans [17], the outcome was Active. Besides, the Activity in the data set with Candida albicans SC5314 [2] is 7.9%; in data set [3] it was “Non-Toxic”; in the data set with Candida albicans SC5314 [6] it was 2.8%; in data set [8], “Non-Toxic”; in the data set with Candida albicans SC5314 [9], 42.6%; with Candida albicans [12] it was 11%. For the same compound, the Activity with Candida albicans SC5314 [13] is 17.5%; in the data set with Candida albicans SC5314 [15], 6.2%; in the data set with Candida albicans [16], 7.51 um; in [18] it was “Non-Toxic”; in data set [19] it was 106 IU/L; in the data set with Candida albicans SC5314 [20] it was 12.5%. Further, the MIC50 in the data set with Candida albicans [14] and with Candida tropicalis was 0.125 µg/mL each time.
As for `O=C(NC(Cn1ccnc1)C(=O)NCc1ccncc1)c1ccc2ccccc2c1` (stereo unspecified), the Activity with Candida albicans SC5314 [2] is 9.2%; in data set [3], “Non-Toxic”; in the data set with Candida albicans SC5314 [6], 3.8%; in data set [8] it was “Non-Toxic”; in the data set on Candida albicans SC5314 [9], 49.3%; in the data set on Candida albicans [12], 16%. Besides, the Activity with Candida albicans SC5314 [13] is 13.6%; with Candida albicans SC5314 [15], 6.1%; in the data set with Candida albicans [16] it was 7.53 um; in [18] it was “Non-Toxic”; in data set [19], 102 IU/L; with Candida albicans SC5314 [20], 10.9%. The MIC50 in the data set with Candida albicans [14] and with Candida tropicalis was 0.25 µg/mL throughout. Besides, in the data set with Candida albicans [17], the outcome was Active.

These data come from ChEMBL document CHEMBL4732095, “Novel naphthylamide derivatives as dual-target antifungal inhibitors: Design, synthesis and biological evaluation” (Eur J Med Chem, 2021).
